Data set [1] has as its system Mus musculus. Nature of the data set: Effective dose required for antagonist activity against strychnine induced seizures in mice when administered intraperitoneally. The data set is classed as functional. Conditions: ip. The method in brief: (§1)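 CD-1 male mice (18–26 g), groups of 5 or 10, housed individually, dosed ip in distilled H2O or H2O/Tween 80. Convulsant given 30 min later. Strychnine sulfate 2.7 mg/kg ip: protection = no tonic extension >15 min. MES 50 mA, 0.2 s, corneal: no tonic hind-limb extension. PTZ 60 mg/kg iv: no clonic seizures for 2 min. MPA 100 mg/kg iv: no seizures for 5 min. ED50 by quantal analysis from ≥4 doses, ≥10 mice each.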

A short description of data set [2]: Dose encompassing the 50% lethal effect was recorded when administered intraperitoneally in mice. In kind it is ADME, organism-based. The conditions noted are these: mouse, in vivo, ip. The method in brief:
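Deaths were recorded over the 7 days after dosing. The estimated LD50 was taken as the dose range spanning 50% lethality.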

Data set [3] relates to Mus musculus. Nature of the data set: Effective dose required for antagonist activity against pentylenetetrazole-induced seizures in mice when administered intraperitoneally. In kind it is functional. Conditions: ip. The method in brief: as §1
Data set [4] concerns Mus musculus. Nature of the data set: Effective dose required for antagonist activity against maximal electroshock induced seizures in mice when administered intraperitoneally. In kind it is functional. The conditions noted are these: ip. The method, boiled down: as §1
Background: Protection in the maximal electroshock model is a classic sign of anticonvulsant action.

The subject of data set [5] is Mus musculus. Nature of the data set: Effective dose required for antagonist activity against 3-mercaptopropionic-acid induced seizures in mice when administered intraperitoneally. In kind it is functional. The conditions noted are these: ip. The method in brief: as §1

Structures are written as SMILES.

By ED50 is commonly meant the dose that gives a 50% effect, or the effect in half of the subjects. The LD50 is the dose expected to kill half of the subjects tested. Turning to `Cn1nc(-c2ccccc2)nc1S(C)(=O)=O`, the ED50 in the data set on Mus musculus [1], in the data set on Mus musculus [3], with Mus musculus [4] and in the data set with Mus musculus [5] was over 200 mg/kg in each case. The LD50 in data set [2] is over 800 mg/kg.

Consider `Cn1c(-c2cccs2)nnc1S(C)(=O)=O`, for which the ED50 with Mus musculus [1], in the data set on Mus musculus [3], in the data set with Mus musculus [4] and in the data set with Mus musculus [5] was over 200 mg/kg in each case. This compound yielded an LD50 in data set [2] of over 800 mg/kg.

Consider `CSc1nc(-c2ccccc2)n(C)n1`, for which the ED50 with Mus musculus [1], with Mus musculus [3], in the data set on Mus musculus [4] and with Mus musculus [5] was over 100 mg/kg throughout. For the same compound, the LD50 in data set [2] is over 800 mg/kg.

On to `O=C1NC(=O)C(c2ccccc2)(c2ccccc2)N1` [PHENYTOIN], for which the ED50 in the data set with Mus musculus [1] is over 200 mg/kg; in the data set with Mus musculus [3], over 32 mg/kg; in the data set on Mus musculus [4] it was 25.9 mg/kg; in the data set with Mus musculus [5] it was 89 mg/kg.

As to `CSc1nnc(-c2ccc(F)cc2)n1C`, the ED50 was 33.4 mg/kg in the data set with Mus musculus [1], over 200 mg/kg with Mus musculus [3], over 200 mg/kg with Mus musculus [4] and over 200 mg/kg in the data set with Mus musculus [5]. This compound also came in with an LD50 in data set [2] of over 800 mg/kg.

As for `CSc1nnc(-c2cccc3ccccc23)n1C`, the ED50 with Mus musculus [1], in the data set on Mus musculus [3], with Mus musculus [4] and with Mus musculus [5] was over 200 mg/kg in each case. Besides, the LD50 in data set [2] is over 800 mg/kg.

For `Cn1nc(S(C)(=O)=O)nc1-c1ccccc1`, the median effective dose (ED50) in the data set with Mus musculus [1], in the data set on Mus musculus [3], in the data set on Mus musculus [4] and in the data set on Mus musculus [5] was over 200 mg/kg each time. This compound also registered an LD50 in data set [2] of over 800 mg/kg.

As to `Cn1nc([S+](C)[O-])nc1-c1ccccc1` (configuration not stated), the ED50 in the data set with Mus musculus [1], in the data set on Mus musculus [3], with Mus musculus [4] and in the data set on Mus musculus [5] was over 200 mg/kg each time. The LD50 in data set [2] is over 800 mg/kg.

`Cn1c(-c2cccc(F)c2)nnc1S(C)(=O)=O`: the ED50 in the data set with Mus musculus [1] is 12.1 mg/kg; with Mus musculus [3] it was over 200 mg/kg; in the data set with Mus musculus [4] it was over 200 mg/kg; in the data set with Mus musculus [5] it was over 200 mg/kg. Also, the LD50 in data set [2] is over 800 mg/kg.

Turning to `CSc1nnc(-c2ccc(Cl)cc2)n1C`, the figures for the median effective dose (ED50) with Mus musculus [1], in the data set on Mus musculus [3] and in the data set with Mus musculus [4] were 28.1 mg/kg, over 200 mg/kg and over 200 mg/kg, respectively. Further, the LD50 in data set [2] is over 800 mg/kg.

Consider `COc1ccc(-c2nnc(S(C)(=O)=O)n2C)cc1`, for which the 50% effective dose (ED50) with Mus musculus [1], with Mus musculus [3], in the data set on Mus musculus [4] and with Mus musculus [5] was over 200 mg/kg each time. For the same compound, in data set [2], the LD50 is over 800 mg/kg.

For `CSc1nnc(-c2cccc(F)c2)n1C`, the ED50 with Mus musculus [1] is 13.8 mg/kg; in the data set with Mus musculus [3], over 200 mg/kg; with Mus musculus [4], over 200 mg/kg; with Mus musculus [5], over 200 mg/kg. This compound also showed an LD50 in data set [2] of over 800 mg/kg.

As for `Cn1c(-c2ccccc2F)nnc1[S+](C)[O-]` (configuration not stated), the ED50 is 20 mg/kg with Mus musculus [1], 57.9 mg/kg in the data set on Mus musculus [3], over 200 mg/kg with Mus musculus [4] and over 200 mg/kg with Mus musculus [5]. In addition, the LD50 in data set [2] was over 800 mg/kg.

Turning to `CN1C(=O)CN=C(c2ccccc2)c2cc(Cl)ccc21` [DIAZEPAM], the ED50 in the data set on Mus musculus [1] amounted to 40.6 mg/kg; with Mus musculus [3] it was 1.5 mg/kg; with Mus musculus [4], 14.8 mg/kg; in the data set with Mus musculus [5] it was 0.9 mg/kg.

As for `Cc1ccc(-c2nnc(S(C)(=O)=O)n2C)cc1`, the ED50 in the data set with Mus musculus [1], in the data set on Mus musculus [3], in the data set with Mus musculus [4] and with Mus musculus [5] was over 200 mg/kg each time. Moreover, the LD50 in data set [2] is over 800 mg/kg.

On to `Cn1c(-c2cccc3ccccc23)nnc1[S+](C)[O-]` (configuration not stated), for which the ED50 in the data set on Mus musculus [1], in the data set with Mus musculus [3], in the data set with Mus musculus [4] and in the data set on Mus musculus [5] was over 200 mg/kg each time. The compound further displayed an LD50 in data set [2] of over 800 mg/kg.

In the case of `Cn1c(-c2cccc3ccccc23)nnc1S(C)(=O)=O`, the ED50 in the data set on Mus musculus [1], with Mus musculus [3], with Mus musculus [4] and with Mus musculus [5] was over 200 mg/kg in each case. Further, the LD50 in data set [2] was over 800 mg/kg.

The values are drawn from ChEMBL document CHEMBL1127484, “5-Aryl-3-(alkylthio)-4H-1,2,4-triazoles as selective antagonists of strychnine-induced convulsions and potential antispastic agents” (J Med Chem, 1994).
